# What was measured:
# [1] = biological target: T1, rat ASCT2 (Rattus norvegicus, UniProt D3ZJ25); assay type: cell-based; conditions: for Behaviour in anion current assay (inhibitor / substrate): rASCT2, direction of induced current
# T1 sequence (D3ZJ25 1-555): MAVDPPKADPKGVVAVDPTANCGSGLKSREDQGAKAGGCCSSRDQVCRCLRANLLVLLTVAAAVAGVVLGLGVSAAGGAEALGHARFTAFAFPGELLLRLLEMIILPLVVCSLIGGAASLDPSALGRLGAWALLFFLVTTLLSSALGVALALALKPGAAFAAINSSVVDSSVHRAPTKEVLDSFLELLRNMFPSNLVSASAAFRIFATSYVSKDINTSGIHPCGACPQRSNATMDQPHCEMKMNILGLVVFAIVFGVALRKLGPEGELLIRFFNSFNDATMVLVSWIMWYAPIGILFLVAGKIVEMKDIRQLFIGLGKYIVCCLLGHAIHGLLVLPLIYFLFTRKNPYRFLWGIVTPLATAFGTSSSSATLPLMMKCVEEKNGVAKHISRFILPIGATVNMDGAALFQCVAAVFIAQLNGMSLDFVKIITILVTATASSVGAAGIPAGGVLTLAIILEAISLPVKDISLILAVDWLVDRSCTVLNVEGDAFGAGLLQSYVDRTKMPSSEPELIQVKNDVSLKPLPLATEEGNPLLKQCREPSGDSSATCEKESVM
# Method in brief: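 HEK293 cells cotransfected with rASCT2 and YFP cDNA; whole-cell recording 24–30 h later at 0 mV. External 140 mM NaCl, 2 mM MgCl2, 2 mM CaCl2, 10 mM HEPES pH 7.40; NaSCN pipette solution with 10 mM alanine. 1 mM L-alanine control; outward current = leak inhibition. Ki from Michaelis–Menten-like fit, including varied alanine; Imax from 1 mM response and Km. ≥4 repeats.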
# [2] = biological target: T2, hASCT2 (Homo sapiens, UniProt Q15758); assay: Current recording in HEK293 cells expressing human ASCT2; assay type: cell-based
# T2 sequence (Q15758 1-541): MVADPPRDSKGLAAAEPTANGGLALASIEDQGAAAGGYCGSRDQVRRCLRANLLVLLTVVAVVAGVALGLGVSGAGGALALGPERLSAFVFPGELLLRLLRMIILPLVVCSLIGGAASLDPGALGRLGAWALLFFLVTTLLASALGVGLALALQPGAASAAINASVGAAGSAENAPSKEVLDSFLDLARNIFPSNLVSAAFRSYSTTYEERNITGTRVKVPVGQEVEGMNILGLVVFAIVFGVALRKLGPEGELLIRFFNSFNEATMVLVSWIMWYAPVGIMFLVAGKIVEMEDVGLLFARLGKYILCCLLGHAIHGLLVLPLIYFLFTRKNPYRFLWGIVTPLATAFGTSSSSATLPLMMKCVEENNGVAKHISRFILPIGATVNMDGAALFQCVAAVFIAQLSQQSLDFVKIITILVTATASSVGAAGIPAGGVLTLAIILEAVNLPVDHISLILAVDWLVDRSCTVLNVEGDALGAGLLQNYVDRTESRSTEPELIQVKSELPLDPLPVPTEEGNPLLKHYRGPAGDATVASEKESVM
Behaviour in anion current assay (inhibitor / substrate) [1],Compound,other results
,4-fluorobenzene sulfonamide [Compound 9b],"Imax, maximum current at saturating concentration ([1]; rASCT2, compared with current induced by 1 mM alanine): highest outward current"
properties of a transported substrate,"NC[C@H](N)C(=O)O [Compound 1, L-2,3-diaminopropionic acid]",
borderline substrate-like properties,"CS(N)(=O)=O [Compound 2b, methanesulfonamide]",
,"C[C@H](N)C(=O)O [alanine, L-alanine]",Current for saturating alanine in hASCT2 [2]: < 20 pA
